Xi reactivation: activators of X-chromosome reactivation in mouse fibroblasts | XiGFP mouse fibroblasts, % GFP-positive cells imaging, 3 d; cells co-treated with 5-aza-dC sensitizer; scaled so ellipticine positive control = 100% | activation, % at 7.58 µM | actives 0.055% (n = 360,000) | AID 743238;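 active = mean normalized replicate activation at least 10% and every replicate at or above 10%; inconclusive = only one of the two criteria met; inactive = mean below 10% and not all replicates reach 10%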
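System: 68-5-11 XiGFP fibroblast line | Buffer or medium: DMEM containing 5-aza-dC | Compound: Single point | Times: Compounds 3 days, fix/stain 15 min at room temperature | Benchmarks: Positive control ellipticine, 6 µM final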
FN deposition inh: fibronectin deposition inhibition; inhibition, % at 12.6 µM; AH1F fibroblasts, Alexa488-fibronectin deposition fluorescence, overnight; actives 0.086% (n = 350,000);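 active = mean inhibition across replicates of 30% or more, regardless of how many single replicates reach that level; inconclusive = mean under 30% yet at least half of replicates reach 30%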
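Assay system: AH1F fibroblasts assembling fluorescent fibronectin matrix; Amount: 10000 AH1F cells per well; Buffer or medium: DMEM, 2% serum; Probe or stimulus: Alexa488-fibronectin, 24 nM final in well; Doses: single compound dose, delivered by pin transfer; Incubation: 1 h adhesion, overnight exposure; Measured by: fluorescence 485/525 nm; Read-out: fibronectin deposition inhibition.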
ARNT-TACC3 inh: disrupts binding between human ARNT and TACC3. Q9Y6A5. AlphaScreen His-ARNT PAS-B/GST-TACC3 binding, luminescence; TACC3 fragment carries E629A point mutation. inhibition, % at 9.99 µM. actives 0.66% (n = 390,000);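 active = mean inhibition of replicates at least 50% and at least half of replicates each reaching 50%; inconclusive = half or more replicates reach 50% but mean below 50%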
FGF22 binding: FGF22 (human) thermal shift binding; actives 1.5% (n = 340,000); AID 651658; recombinant FGF22 thermal shift, SYPRO orange fluorescence; percent of sucrose octasulfate shift, DMSO zero; Q9HCT0; activity (Tm shift, normalised), % at 9.99 µM;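 active = mean Tm shift, scaled 0 neutral to 100 positive control, at about 1.3% or above, every replicate too, limit read from the data; inconclusive = no clear call, values can overlap the other calls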
Target sequence (Q9HCT0 whole entry, looked up): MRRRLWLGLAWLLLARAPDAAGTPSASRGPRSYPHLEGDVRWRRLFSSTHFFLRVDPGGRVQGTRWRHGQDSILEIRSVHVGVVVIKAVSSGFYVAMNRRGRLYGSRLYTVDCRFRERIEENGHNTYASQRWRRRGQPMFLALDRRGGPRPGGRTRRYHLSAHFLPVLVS
DENV2 CPE: inhibitors of DENV2 cytopathic effect. actives 1.7% (n = 350,000). CPE inhibition, % at 9.99 µM. DENV2-infected cells, cytopathic effect rescue, plate reader. AID 651640; in the data active = CPE inhibition above about 20%, passing the limit was not always enough; inconclusive = no clear call, values can overlap the other calls; tested in BHK-21 cells
SIRT5 block: inhibitors of human sirtuin-5 desuccinylase; Q9NXA8; Purified SirT5, succinyl-peptide AMC, trypsin-coupled fluorescence; inhibition, % at 15 µM; actives 1.1% (n = 330,000); AID 652115; in the data active = inhibition above about 15%; inconclusive = no clear call, values can overlap the other calls
Target sequence (Q9NXA8 whole entry, looked up): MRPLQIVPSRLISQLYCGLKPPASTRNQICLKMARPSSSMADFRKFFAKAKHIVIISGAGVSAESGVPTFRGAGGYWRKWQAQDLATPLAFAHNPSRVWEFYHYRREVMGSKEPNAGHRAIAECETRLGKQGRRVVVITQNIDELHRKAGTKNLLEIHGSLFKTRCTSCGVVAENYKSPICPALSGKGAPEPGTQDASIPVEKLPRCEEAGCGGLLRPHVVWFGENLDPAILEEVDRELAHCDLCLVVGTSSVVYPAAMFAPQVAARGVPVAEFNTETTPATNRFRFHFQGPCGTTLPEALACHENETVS
A number is an active result; n = inactive; u = inconclusive; x = no result given; + = active, no number; ! = not confirmed by another sample. Only some compounds are listed: those with a hit (about 3.8% of all), similar ones and a draw of the others.

SMILES | Xi reactivation | FN deposition inh | ARNT-TACC3 inh | FGF22 binding | DENV2 CPE | SIRT5 block
O=C(CCc1nnc(CCCc2ccccc2)o1)NCCc1ccccc1 | n | n | n | n | n | n
COc1ccc2c3c([nH]c2c1)[C@@H](CO)N(C(=O)CN1CCOCC1)CC31CN(Cc2ccccc2)C1 | n | n | x | n | 40 | n
C[C@@H]1CN([C@H](C)CO)C(=O)Cc2cc(NC(=O)Nc3ccccc3)ccc2O[C@@H]1CN(C)C(=O)NC1CCCCC1 | n | n | n | n | 35 | n
NC(=O)c1ccsc1NC(=O)c1ccc(N2CCCC2=O)cc1 | n | x | n | 43.5 | n | x
CC[C@@H]1CC=CC[C@H](C)Oc2ccccc2C(=O)N(C)[C@@H](C(C)C)C(=O)N1 (mixture of isomers) | n | n | x | x | x | x
C[C@H](CO)N1C[C@H](C)[C@@H](CN(C)CC2CCCCC2)Oc2ccc(NC(=O)C3CCCCC3)cc2C1=O | n | n | n | n | 23 | n
CCc1nc2ccc(C(=O)Nc3cc(-c4ccccc4)ccc3OC)cn2c1N(C)Cc1ccc(OC)cc1 | n | x | x | n | n | n
O=C(N/N=C/c1ccc(F)cc1)c1cccc(NC(=O)c2ccc(F)cc2)c1 | n | n | n | n | n | n
O=C(Nc1ccccc1F)N1C[C@H]2[C@@H](c3ccccc31)[C@@H](CO)N2C(=O)C1CCCCC1 | n | x | n | n | 61 | n
COc1ccc(-c2ccc3c(c2)C2CC3CCN2C(=O)OCc2ccccc2)cc1 (configuration not stated) | n | + | n | n | n | n
COc1ccc([N+](=O)[O-])cc1/C=N/NC(=O)Cc1ccccc1 | n | n | x | 44 | n | n
C/C=C/c1ccc2c(c1)O[C@@H](CN(C)Cc1ccncc1)[C@@H](C)CN([C@H](C)CO)S2(=O)=O | n | n | n | n | n | n
CCc1ccc(OCC(=O)NN2Cc3ccccc3C2=N)cc1 | n | n | n | 43.3 | n | 23.9
Cc1ccc(N/C(N)=N/c2nc(CSc3nnc(N)s3)cc(=O)[nH]2)cc1 | n | n | n | n | n | n
C[C@@H]1CCCCO[C@H](CN(C)C(=O)CCC(F)(F)F)[C@@H](C)CN([C@@H](C)CO)C(=O)c2cc(NC(=O)C3CCCCC3)ccc2O1 | n | n | n | n | n | 17.9
COc1ccc(C(=O)c2ccc3oc(-c4ccc(OC)cc4)c(C#CCCO)c3c2)cc1 | n | n | n | n | 79 | x
CC(C(=O)Nc1cccc(S(=O)(=O)N2CCOCC2)c1)N1CCN(C)CC1 (configuration not stated) | n | n | n | n | n | n
COc1cc(CN(C)C)cc(C=O)c1O | x | x | n | x | x | x
COCCNC(=O)C1CCCN(S(=O)(=O)c2c(C)noc2/C=C/c2cccs2)C1 (configuration not stated) | n | n | n | n | n | n
CC(=O)Oc1cccc(N2C(=O)c3cccc4c([N+](=O)[O-])ccc(c34)C2=O)c1 | 13 | n | n | n | n | n
CCCNC(=O)N1CCC2(CC1)CN(C(C)=O)[C@H](CO)c1c2c2ccc(OC)cc2n1C | n | x | x | n | n | x
COc1ccc(S(=O)(=O)Nc2ccc3c(c2)C(=O)N([C@H](C)CO)C[C@H](C)[C@H](CN(C)Cc2ccc(C(=O)O)cc2)OCCCC[C@@H](C)O3)cc1 | n | x | n | n | n | n
Cn1c(SCC(=O)c2cc3ccccc3o2)nnc1-c1ccccc1 | n | n | n | n | 67 | n
CCCN1[C@H](C(=O)N(C)C)[C@@H](CO)[C@@H]2Cn3c(ccc(/C=C/c4ccccc4)c3=O)[C@@H]21 | n | x | n | n | 56 | n
C[C@@H]1CCCCO[C@H](CN(C)Cc2ccc(C(F)(F)F)cc2)[C@@H](C)CN([C@H](C)CO)C(=O)c2cc(NS(=O)(=O)c3cccs3)ccc2O1 | n | x | n | n | n | n
SMILES | Xi reactivation | FN deposition inh | ARNT-TACC3 inh | FGF22 binding | DENV2 CPE | SIRT5 block
O=[N+]([O-])c1ccc(N=Nc2ccc(O)cc2O)cc1 | x | n | n | x | x | x
C[C@@H]1CN([C@@H](C)CO)C(=O)Cc2cc(NC(=O)Nc3ccc4c(c3)OCO4)ccc2O[C@H]1CN(C)Cc1ccc(C(=O)O)cc1 | n | x | x | n | n | n
O=C(NNC(=O)c1ccc2ccccc2c1)c1cccc(Br)c1 | n | n | n | n | n | x
N[C@@H](Cc1ccc(O)c(O)c1)C(=O)O | n | n | n | n | n | 15
N#CC(=C1Nc2ccccc2N1)S(=O)(=O)c1ccccc1 | n | n | n | 43 | n | n
CS(=O)(=O)N(CC(=O)NCC1CCCO1)c1cccc([N+](=O)[O-])c1 (configuration not stated) | n | n | n | 42.9 | n | n
COc1cccc(-n2c(SCC(N)=O)nc3ccccc3c2=O)c1 | n | x | n | n | n | n
C[C@@H]1CN([C@@H](C)CO)C(=O)Cc2cc(NC(=O)NC3CCCCC3)ccc2O[C@@H]1CN(C)Cc1ccc(C(F)(F)F)cc1 | n | n | n | n | n | n
C[C@@H]1CCCCO[C@H](CN(C)C(=O)Nc2ccc(F)cc2)[C@H](C)CN([C@H](C)CO)C(=O)c2cc(NS(=O)(=O)c3cccs3)ccc2O1 | n | x | n | n | 68 | n
O=C(NCCc1ccc(O)c(Br)c1)c1ccc(Br)o1 | n | n | x | 1.7 | n | n
CC1=C/C(=C(/c2cc(C)c(O)c(Br)c2)c2ccccc2S(=O)(=O)O)C=C(Br)C1=O | n | n | 49 | x | n | n
Cc1cc(OCC(=O)NCc2cccnc2)c2c(C)cc(=O)oc2c1 | n | n | n | n | n | n
CCc1nc2ccc(C(=O)Nc3cc(-c4ccccc4)ccc3OC)cn2c1N(C)Cc1nccs1 | n | n | x | 43 | n | x
CCCNC(=O)N1[C@@H]2CNC[C@H]1C2c1ccc(-c2cccc(C#N)c2)cc1 (some centres not stated) | n | n | x | x | 20.7! | n
C[C@H](CO)N1C[C@H](C)[C@@H](CN(C)CC2CCCCC2)Oc2ccc(NC(=O)Nc3cccc4ccccc34)cc2CC1=O | n | x | 47.3 | n | n | n
O=C(Nc1cc(F)ccc1F)N1C[C@@H]2[C@H](c3ccccc31)[C@H](CO)N2Cc1ccncc1 | n | x | n | n | n | 22.0
CC1(C#CC[N+]2(C)CCCCC2)CCC2C(O1)c1ccccc1OC2(C)C (configuration not stated) | n | n | n | 43.6 | n | n
Cc1ccc(Nc2ncnc3ccccc23)cc1 | n | n | x | n | n | x
C[C@@H]1CCCCO[C@H](CN(C)C(=O)Nc2ccc(C(F)(F)F)cc2)[C@H](C)CN([C@@H](C)CO)C(=O)c2cc(NC(=O)c3ccncc3)ccc2O1 | n | n | n | x | 21.9 | n
COc1ccc2c3c([nH]c2c1)[C@@H](CO)N(Cc1nccs1)CC31CN(Cc2ccncc2)C1 | n | n | x | n | 54 | n
C[C@H]1CN([C@@H](C)CO)C(=O)CCCn2cc(nn2)CO[C@@H]1CN(C)S(=O)(=O)c1ccc(Oc2ccccc2)cc1 | n | n | n | n | 35! | n
O=C(Cn1c(C(F)(F)F)nc2ccccc21)Nc1ccccc1C(=O)O | n | n | n | x | n | n
